Bioassay records as filed in PubChem.
An excerpt weighted towards active compounds, which were near 2.5% of everything screened.
m5-HT2A agonist = mouse Htr2a agonists via beta-arrestin recruitment, primary screen, cell-based, luminescence; CHO-K1 mHTR2A beta-arrestin complementation; percent of 30 µM serotonin response; activation, % at 7.6 µM; 5-hydroxytryptamine receptor 2A (Mus musculus), P35363; 360,000 tested, 0.66% active;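 active = activation above a run cutoff, the mean activation of all tested compounds plus 3 SD, cut at about 14% in these data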
VIM-2 inh = VIM-2 metallo-beta-lactamase inhibitors, primary screen, biochemical, epi-absorbance readout, Pseudomonas aeruginosa enzyme. purified VIM-2, nitrocefin hydrolysis, epi-absorbance fluorescence. inhibition, % at 5.6 µM. 290,000 tested, 0.89% active;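 active = inhibition above the mean of all tested compounds plus 3 SD, cutoff set per screening run, cut at about 7.5% in these data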;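 also: red hydrolysis product quenches plate fluorescence so inhibitors raise well fluorescence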
dFosB act-1 = activators of delta FosB homodimer, primary screen, biochemical, fluorescence polarization, TAMRA-CDK5 oligo, single point; Protein FosB (Mus musculus), P13346; purified delta FosB; percent of positive-control signal above neutral wells; activation, % at 25 µM; 340,000 tested, 0.99% active; AID 493131, 2011;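 active = mean activation above about 17%, with every replicate also reaching it, limit read from the data, passing the limit was not always enough; inconclusive = only one of the two conditions met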
Target sequence (P13346 whole entry, looked up): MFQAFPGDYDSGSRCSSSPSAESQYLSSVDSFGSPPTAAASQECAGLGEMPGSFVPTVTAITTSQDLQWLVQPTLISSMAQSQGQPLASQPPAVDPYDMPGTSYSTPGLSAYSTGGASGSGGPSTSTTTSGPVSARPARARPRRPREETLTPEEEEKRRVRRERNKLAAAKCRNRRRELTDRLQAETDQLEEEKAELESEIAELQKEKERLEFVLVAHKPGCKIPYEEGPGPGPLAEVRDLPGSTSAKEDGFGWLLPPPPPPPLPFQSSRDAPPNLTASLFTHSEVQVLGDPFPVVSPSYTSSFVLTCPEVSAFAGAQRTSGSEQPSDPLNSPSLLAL
IMP-1 inhibitor = IMP-1 metallo-beta-lactamase inhibitors, primary screen, biochemical, epi-absorbance readout, Pseudomonas aeruginosa enzyme; AID 1556, 2009; 290,000 tested, 0.45% active; purified IMP-1, nitrocefin hydrolysis, epi-absorbance fluorescence; inhibition, % at 5.6 µM;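 active = inhibition above the mean plus 3 SD of all compounds in the same screening run, cut at about 4.5% in these data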
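System: Purified IMP-1 | Read-out basis: Percent enzyme inhibition | Controls: IMP-1 with DMSO as 0%, enzyme-free DMSO as 100% | Replicates: One well per compound | Doses: 5.6 µM nominal single concentration | Detection: Epi-absorbance fluorescence, 480 nm excitation, 530 nm emission | Incubation: 25 °C, 15 min preincubation, 25 min reaction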
dFosB act-2 = activators of mouse delta FosB DNA binding, confirmation, biochemical, fluorescence polarization, TAMRA-CDK5 oligo, cherry-picked samples | shares compounds with dFosB act-1 | purified delta FosB; normalised: neutral wells 0, positive control 100 | activation, % at 24.9 µM | 2,400 tested, under 10 active | AID 588690, 2011;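 active = highest replicate activation at or above 34% and every replicate reaching that threshold; inconclusive = meets only one of the two criteria; inactive = meets neither criterion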;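 also: higher polarization means more probe DNA bound by delta FosB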
A number is an active result.

What do the screens show for `COc1ccc(Cc2c(O)nc(SCC(=O)c3ccc(OC)cc3)[nH]c2=O)cc1`?
m5-HT2A agonist: inactive; VIM-2 inh: inactive; dFosB act-1: inactive; IMP-1 inhibitor: inactive

What do the screens show for `Cc1ccnc(NC(=O)c2cccc(NC(=O)c3ccc(Cl)c(Cl)c3)c2)c1`?
m5-HT2A agonist: inactive; dFosB act-1: 48; dFosB act-2: inactive

What do the screens show for `Cc1ccccc1OCc1nc(-c2ccc(NC(=O)c3ccco3)cc2)no1`?
m5-HT2A agonist: inactive; VIM-2 inh: inactive; dFosB act-1: inactive; IMP-1 inhibitor: inactive

Results for CCOC(=O)c1c(C)[nH]c(C)c1C(=O)COC(=O)c1cccc(C)c1O ?
m5-HT2A agonist: inactive; VIM-2 inh: inactive; dFosB act-1: inactive; IMP-1 inhibitor: inactive

What do the screens show for `Cc1cc(OCC(=O)Nc2ccc(CCO)cc2)c2c(C)c(C)c(=O)oc2c1`?
m5-HT2A agonist: inactive; VIM-2 inh: inactive; dFosB act-1: inactive; IMP-1 inhibitor: inactive

What do the screens show for `COC(=O)c1ccccc1NC(=O)CSc1n[nH]c(-c2ccco2)n1`?
m5-HT2A agonist: inactive; VIM-2 inh: inactive; dFosB act-1: inactive; IMP-1 inhibitor: inactive

Results for CC(=O)c1cccc(NS(=O)(=O)c2ccc(N/C=C\C(=O)c3ccc(C)cc3)cc2)c1 ?
m5-HT2A agonist: inactive; VIM-2 inh: inactive; dFosB act-1: 23; IMP-1 inhibitor: inactive; dFosB act-2: inactive

How did CC(=O)Nc1ccc(NC(=O)CSc2nc(N)c(NC(=O)c3ccccc3F)c(=O)[nH]2)cc1 do in these assays?
m5-HT2A agonist: inactive; VIM-2 inh: inactive; dFosB act-1: 16.9; IMP-1 inhibitor: inactive; dFosB act-2: inactive

How did CCCc1cc(=O)[nH]c(N2CCN(Cc3ccc4c(c3)OCO4)CC2)n1 do in these assays?
m5-HT2A agonist: inactive; VIM-2 inh: inactive; dFosB act-1: inactive; IMP-1 inhibitor: inactive

How did Cc1ccccc1NC(=O)c1ccc(F)c(S(=O)(=O)N2CCN(c3ccccn3)CC2)c1 do in these assays?
m5-HT2A agonist: inactive; VIM-2 inh: inactive; dFosB act-1: 19.0; IMP-1 inhibitor: inactive; dFosB act-2: inactive

What do the screens show for `CCCn1c(N)c(C(=O)CSc2nc(C)cs2)c(=O)[nH]c1=O`?
m5-HT2A agonist: inactive; VIM-2 inh: inactive; dFosB act-1: inactive; IMP-1 inhibitor: inactive

What do the screens show for `O=C(CCC(=O)Nc1ccc(Cl)cc1Cl)NNC(=O)Nc1ccccc1`?
m5-HT2A agonist: inactive; VIM-2 inh: inactive; dFosB act-1: 34; IMP-1 inhibitor: inactive; dFosB act-2: inactive

What do the screens show for `O=C(Nc1ccc(Br)cc1)c1ccc(Br)c(S(=O)(=O)Nc2cccnc2)c1`?
m5-HT2A agonist: inactive; VIM-2 inh: inactive; dFosB act-1: 28; IMP-1 inhibitor: inactive; dFosB act-2: inactive

What do the screens show for `O=S(=O)(Nc1ccccc1C(F)(F)F)c1ccc(-c2ccccn2)s1`?
m5-HT2A agonist: inactive; VIM-2 inh: inactive; dFosB act-1: inactive; IMP-1 inhibitor: inactive

How did CC1=C(C#N)C(c2cn(-c3ccccc3)nc2-c2cccs2)C(C#N)=C(C)N1 do in these assays?
m5-HT2A agonist: inactive; VIM-2 inh: inactive; dFosB act-1: inactive; IMP-1 inhibitor: inactive

How did Nc1nc(N)c2nc(-c3ccccc3)c(N)nc2n1 do in these assays?
m5-HT2A agonist: inactive; VIM-2 inh: inactive; dFosB act-1: 19; IMP-1 inhibitor: inactive; dFosB act-2: inactive

Results for Cc1cc(Br)cc(Br)c1OCC(=O)NNC(=O)CCC(=O)NCc1ccccc1 ?
m5-HT2A agonist: inactive; VIM-2 inh: inactive; dFosB act-1: 25; IMP-1 inhibitor: inactive; dFosB act-2: inactive

Results for Cc1cccc(NC(=O)COc2ccccc2)c1 ?
m5-HT2A agonist: inactive; VIM-2 inh: inactive; dFosB act-1: inactive; IMP-1 inhibitor: inactive

What do the screens show for `CCC1CCC(C(=O)NC(C(=O)Nc2ccc3c(c2)OCCO3)C(C)C)CC1` (stereo not drawn)?
m5-HT2A agonist: inactive; VIM-2 inh: inactive; dFosB act-1: 24.4; IMP-1 inhibitor: inactive; dFosB act-2: inactive

How did CCCCn1c(N)c(N(CCC(C)C)C(=O)c2cccc(N3C(=O)c4ccccc4C3=O)c2)c(=O)[nH]c1=O do in these assays?
m5-HT2A agonist: inactive; dFosB act-1: 22; dFosB act-2: inactive

How did CCCn1nc(C(=O)Nc2cccc(S(=O)(=O)N3CCOCC3)c2)c2ccccc2c1=O do in these assays?
m5-HT2A agonist: inactive

What do the screens show for `Cc1ccc[n+](CC(=O)c2ccc(Br)cc2)c1C`?
m5-HT2A agonist: inactive; VIM-2 inh: inactive; dFosB act-1: inactive; IMP-1 inhibitor: inactive

Results for Cc1ccc(-c2nsc(SCC(=O)Nc3ccc4c(c3)OCO4)n2)cc1 ?
m5-HT2A agonist: inactive; VIM-2 inh: inactive; dFosB act-1: 24; IMP-1 inhibitor: inactive; dFosB act-2: inactive

How did CCC(OCC(O)CN1CCN(CCN2C(=O)c3cccc4cccc(c34)C2=O)CC1)c1ccccc1 (stereo not drawn) do in these assays?
m5-HT2A agonist: inactive; VIM-2 inh: inactive; dFosB act-1: 30.2; IMP-1 inhibitor: inactive; dFosB act-2: inactive

Results for COc1cnc(-c2ccccn2)nc1NC(C)C ?
m5-HT2A agonist: inactive; VIM-2 inh: inactive; dFosB act-1: inactive; IMP-1 inhibitor: inactive

What do the screens show for `CCCCCNC(=O)C(c1cc2ccccc2o1)n1c(=O)c(-c2cc3ccccc3[nH]2)nc2ccccc21` (stereo not drawn)?
m5-HT2A agonist: inactive

What do the screens show for `CCC(C)NC(=O)Cn1c(=O)n(-c2ccc(OC)cc2)c(=O)c2ccc(C(=O)NCc3ccc(C)cc3)cc21` (stereo not drawn)?
m5-HT2A agonist: inactive; VIM-2 inh: inactive; dFosB act-1: 33; IMP-1 inhibitor: inactive; dFosB act-2: inactive

What do the screens show for `Cc1csc(NC(=O)C2=NN(c3ccccc3)C(=O)CC2)n1`?
m5-HT2A agonist: inactive; VIM-2 inh: inactive; dFosB act-1: inactive; IMP-1 inhibitor: inactive

Results for O=C(N/N=C/c1cccnc1)c1cccc(NC(=O)c2ccc(Cl)cc2)c1 ?
m5-HT2A agonist: inactive; VIM-2 inh: inactive; dFosB act-1: 32; IMP-1 inhibitor: inactive; dFosB act-2: inactive

Results for CCOc1ccc(N(CC(=O)NC2CC2)S(=O)(=O)c2ccc(C)cc2)cc1 ?
m5-HT2A agonist: inactive; VIM-2 inh: inactive; dFosB act-1: inactive; IMP-1 inhibitor: inactive

Results for CCn1cc(Br)c(C(=O)Nc2sc3c(c2C(N)=O)CCCC3)n1 ?
m5-HT2A agonist: inactive; VIM-2 inh: inactive; dFosB act-1: 76.0; IMP-1 inhibitor: inactive; dFosB act-2: inactive

Results for C=CCn1c(SCC(=O)Nc2sccc2C#N)nc2sc(C)c(C)c2c1=O ?
m5-HT2A agonist: inactive; VIM-2 inh: inactive; dFosB act-1: 23; IMP-1 inhibitor: inactive; dFosB act-2: inactive

How did CC1CCc2sc(C(=O)N/N=C/c3ccc([N+](=O)[O-])cc3)cc2C1 (stereo not drawn) do in these assays?
m5-HT2A agonist: inactive; VIM-2 inh: inactive; dFosB act-1: 16.8; IMP-1 inhibitor: inactive; dFosB act-2: inactive
